ChEMBL document CHEMBL3244011, “(Aryloxy)[p-(aryloxy)phenyl]- and (aryloxy)[p-(arylthio)phenyl]acetic acids and esters as hypolipidemic agents” (1979)

Key:
Type in all cases: functional
Parameters in all cases: scale not given: the % may be the effect or the level left
[1] = test system: Rattus norvegicus; test: Hypolipidemic activity in COBBS-CD rat assessed as reduction in serum triglyceride level at 0.1% administered with chow diet after 5 days relative to control
In short: (§1)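 The compound was given in ground chow at 0.1, 0.03 or 0.01% w/w (about 100, 30 and 10 mg/kg) to male COBBS-CD rats (n=4; solvent-chow controls n=8) for 5 days ad libitum. Rats were killed by decapitation and blood collected. Serum triglycerides were assayed by an automated method and compared with controls; ± values are SD.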

[2] = test system: Rattus norvegicus; test: Hypolipidemic activity in COBBS-CD rat assessed as reduction in serum sterol level at 0.03% administered with chow diet after 5 days relative to control
In short: (§2)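 Male COBBS-CD rats, four per treated group and eight per control group. The compound was mixed into ground rat chow at 0.1, 0.03 or 0.01% w/w (about 100, 30 and 10 mg/kg). Control chow received only the mixing solvent (methanol-chloroform 1:3 v/v). Food and water were ad libitum for 5 days, then rats were decapitated and blood collected. Serum sterols were measured by an automated method and expressed relative to controls; ± values are SD.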

[3] = test system: Rattus norvegicus; test: Hypolipidemic activity in COBBS-CD rat assessed as reduction in serum triglyceride level at 0.01% administered with chow diet after 5 days relative to control; in short: as §1
[4] = test system: Rattus norvegicus; test: Hypolipidemic activity in COBBS-CD rat assessed as reduction in serum sterol level at 0.01% administered with chow diet after 5 days relative to control; in short: as §2
[5] = test system: Rattus norvegicus; test: Hypolipidemic activity in COBBS-CD rat assessed as reduction in serum triglyceride level at 0.03% administered with chow diet after 5 days relative to control; in short: as §1
[6] = test system: Rattus norvegicus; test: Hypolipidemic activity in COBBS-CD rat assessed as reduction in serum sterol level at 0.1% administered with chow diet after 5 days relative to control; in short: as §2

| Structure (SMILES) | Activity [1] [%] | Activity [2] [%] | Activity [3] [%] | Activity [4] [%] | Activity [5] [%] | Activity [6] [%] |
| --- | --- | --- | --- | --- | --- | --- |
| COC(=O)C(Oc1cc(C(C)(C)C)cc(C(C)(C)C)c1)c1ccc(Oc2ccc(Cl)cc2)cc1 (configuration not stated) | 7 | -12 | 23 | -30 | -7 | -6 |
| COC(=O)C(Oc1ccc(Cl)cc1)c1ccc(Oc2ccc(Cl)c3ccccc23)cc1 (configuration not stated) | 38 | 17 | 33 | 6 | 12 | 23 |
| COC(=O)C(Oc1ccc(Cl)c(Cl)c1)c1ccc(Oc2ccc(Cl)cc2)cc1 (configuration not stated) | 67 | 26 | 14 | 5 | 60 | 24 |
| COC(=O)C(Oc1cccc(C(F)(F)F)c1)c1ccc(Oc2ccc(C#N)cc2)cc1 (configuration not stated) | 50 | 24 | -37 | 12 | 34 | 32 |
| COC(=O)C(Oc1cc(Cl)c(Cl)c(Cl)c1)c1ccc(Oc2ccc(Cl)cc2)cc1 (configuration not stated) | 55 | -2 | 15 | 3 | 46 | 30 |
| COC(=O)C(Oc1ccc(NC(C)=O)cc1)c1ccc(Oc2ccc(Cl)cc2)cc1 (configuration not stated) | 13 | -11 | -9 | -4 | -20 | -3 |
| COC(=O)C(Oc1ccc(F)cc1)c1ccc(Oc2cccc(C(F)(F)F)c2)cc1 (configuration not stated) | 48 | 6 | 45 | 4 | 27 | 32 |
| COC(=O)C(Oc1ccc(F)cc1)c1ccc(Oc2ccc(S(C)(=O)=O)cc2)cc1 (configuration not stated) | 3 | -1 | 16 | -3 | -8 | 10 |
| COC(=O)C(Oc1ccc(C)c(C)c1)c1ccc(Oc2ccc(Cl)cc2)cc1 (configuration not stated) | 63 | 28 | 23 | 18 | 45 | 46 |
| COC(=O)C(Oc1ccccc1)c1ccc(Oc2ccc(Cl)cc2)cc1 (configuration not stated) | 68 | 18 | 77 | 18 | 67 | 31 |
| COC(=O)C(Oc1cccc(C(F)(F)F)c1)c1ccc(Oc2ccc(Cl)cc2)cc1 (configuration not stated) | 61 | 16 | 18 | -6 | 47 | 28 |
| CCOC(=O)C(Oc1ccc(Cl)cc1)c1ccc(Oc2ccc(Cl)cc2)cc1 (configuration not stated) | 60 | 25 | 40 | 18 | 51 | 25 |
| O=C(O)C(Oc1ccc(Cl)cc1)c1ccc(Oc2ccc(Cl)cc2)cc1 (configuration not stated) | 60 | 23 | 34 | 12 | 50 | 31 |
| COC(=O)C(Oc1ccc(C(C)(C)C)cc1)c1ccc(Oc2ccc(Cl)cc2)cc1 (configuration not stated) | 57 | 20 | 41 | 27 | 53 | 20 |
| COC(=O)C(Oc1ccc(C2(C)CCCCC2)cc1)c1ccc(Oc2ccc(Cl)cc2)cc1 (configuration not stated) | 65 | 13 | 64 | 26 | 70 | 18 |
| COC(=O)C(Oc1ccc(Cl)cc1)c1ccc(Sc2ccc(Cl)cc2)cc1 (configuration not stated) | 64 | 25 | 66 | 17 | 62 | 25 |
| O=C(O)C(Oc1ccccc1)c1ccc(Oc2ccccc2)cc1 (configuration not stated) | 51 | 15 | 3 | 21 | 37 | 22 |
| COC(=O)C(Oc1cccc(C(C)(C)C)c1)c1ccc(Oc2ccc(C(C)(C)C)cc2)cc1 (configuration not stated) | 33 | 6 | 21 | -5 | 13 | 4 |
| COC(=O)C(Oc1cccc2ccccc12)c1ccc(Oc2ccc(Cl)cc2)cc1 (configuration not stated) | 39 | 3 | – | – | 36 | 4 |
